Laboratory results: PMC3180640 (Frontiers in Pharmacology, 2011)
pKd: −log10 of the molar value.

How the values were obtained:
[1] = molecular target: T1, human wt-CFTR (Homo sapiens, UniProt P13569); assay: Fluorescence assay of CFTR channel function; format: cell-based; conditions: FRT cells expressing wild-type CFTR, in the presence of 0.1 μmol/L forskolin
[2] = molecular target: T1, human wt-CFTR; format: cell-based
[3] = tested on: mouse tracheal submucosal glands; assay: Measurement of individual submucosal gland fluid secretion in mouse trachea; conditions: 10 μmol/L osthole in serosal bathing solution
Method in brief: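 Cranial segment of freshly excised mouse trachea mounted on a sponge, soaked in Krebs–Henseleit solution, mucosal side up in a humidified 5% CO2/95% air chamber at 37°C. Mucosa cleared with saline, nitrogen-dried, then covered with saline-saturated oil. Some tissues pre-incubated 30 min with 20 μmol/L CFTRinh-172. Gland droplets imaged by reflected-light microscopy after stimulation; secretion rate computed from droplet diameter assuming hemispherical shape.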

[4] = tested on: ΔF508-CFTR; assay: Potentiation of ΔF508-CFTR; format: cell-based; conditions: ΔF508-CFTR versus wt-CFTR
[5] = molecular target: ΔF508-CFTR; conditions: read-out: affinity in potentiating ΔF508-CFTR; ref Xu et al., 2008; cited from earlier work
[6] = tested on: rat colonic mucosa; assay: Short-circuit current assay on rat colonic mucosa; conditions: rat distal colonic mucosa

T1 sequence (P13569 whole entry): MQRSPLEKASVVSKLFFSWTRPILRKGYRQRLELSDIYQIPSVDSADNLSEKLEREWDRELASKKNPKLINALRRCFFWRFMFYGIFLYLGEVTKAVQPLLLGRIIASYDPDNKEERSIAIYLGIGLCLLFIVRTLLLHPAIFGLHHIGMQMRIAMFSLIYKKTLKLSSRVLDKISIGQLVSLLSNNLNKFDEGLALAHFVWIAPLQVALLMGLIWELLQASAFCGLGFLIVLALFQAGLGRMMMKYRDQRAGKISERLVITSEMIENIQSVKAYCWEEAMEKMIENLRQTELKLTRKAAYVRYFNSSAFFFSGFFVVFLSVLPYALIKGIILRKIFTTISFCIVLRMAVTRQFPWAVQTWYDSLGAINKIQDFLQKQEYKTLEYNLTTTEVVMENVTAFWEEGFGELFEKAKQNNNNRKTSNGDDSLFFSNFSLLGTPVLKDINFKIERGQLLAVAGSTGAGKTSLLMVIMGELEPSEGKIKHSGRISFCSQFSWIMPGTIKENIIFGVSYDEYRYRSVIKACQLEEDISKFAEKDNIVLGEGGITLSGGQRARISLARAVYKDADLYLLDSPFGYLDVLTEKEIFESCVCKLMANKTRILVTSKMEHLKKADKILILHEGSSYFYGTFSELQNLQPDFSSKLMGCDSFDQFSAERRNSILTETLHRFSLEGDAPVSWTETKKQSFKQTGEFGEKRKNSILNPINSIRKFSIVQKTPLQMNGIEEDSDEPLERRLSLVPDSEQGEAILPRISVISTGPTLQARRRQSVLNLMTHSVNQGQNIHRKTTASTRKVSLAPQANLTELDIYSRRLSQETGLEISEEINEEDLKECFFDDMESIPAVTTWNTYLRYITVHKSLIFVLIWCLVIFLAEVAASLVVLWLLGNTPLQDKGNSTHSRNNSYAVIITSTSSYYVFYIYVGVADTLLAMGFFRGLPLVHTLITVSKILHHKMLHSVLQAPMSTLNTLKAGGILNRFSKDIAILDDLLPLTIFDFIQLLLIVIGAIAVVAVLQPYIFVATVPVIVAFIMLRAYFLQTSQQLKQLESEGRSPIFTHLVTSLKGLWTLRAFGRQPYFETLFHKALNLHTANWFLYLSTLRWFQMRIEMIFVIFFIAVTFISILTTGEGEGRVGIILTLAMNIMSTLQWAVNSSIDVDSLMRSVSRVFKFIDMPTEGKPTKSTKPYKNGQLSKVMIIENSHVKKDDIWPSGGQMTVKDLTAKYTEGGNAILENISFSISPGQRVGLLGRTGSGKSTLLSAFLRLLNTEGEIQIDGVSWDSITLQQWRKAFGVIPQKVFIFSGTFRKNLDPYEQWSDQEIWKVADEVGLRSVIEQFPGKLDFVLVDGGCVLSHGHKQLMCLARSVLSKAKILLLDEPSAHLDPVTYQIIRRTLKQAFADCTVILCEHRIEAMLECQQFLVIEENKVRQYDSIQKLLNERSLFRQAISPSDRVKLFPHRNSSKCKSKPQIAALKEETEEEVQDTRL

O=c1ccc2ccc3occc3c2o1 [isopsoralen]
stimulation of wt-CFTR-mediated I− influx [1]: stimulated wt-CFTR-mediated I^− influx in a concentration-dependent way

COc1ccc2ccc(=O)oc2c1CC=C(C)C [osthole]
stimulation of wt-CFTR-mediated I− influx [1]: stimulated wt-CFTR-mediated I^− influx in a concentration-dependent way
pKd [2]: > 7.30
increase of fluid secretion rate compared to the saline control [3]: 3.34 fold
affinity in potentiating ΔF508-CFTR lower than in activating wt-CFTR [4]: > 200 fold
pKd [5]: ~5.00

CC(C)=CCOc1c2occc2cc2ccc(=O)oc12 [imperatorin]
stimulation of wt-CFTR-mediated I− influx [1]: stimulated wt-CFTR-mediated I^− influx in a concentration-dependent way

COc1cc2ccc(=O)oc2cc1OC [scoparone]
stimulation of wt-CFTR-mediated I− influx [1]: stimulated wt-CFTR-mediated I^− influx in a concentration-dependent way

O=C(O)c1ccc(/C=C2\SC(=S)N(c3cccc(C(F)(F)F)c3)C2=O)cc1 [CFTRinh-172, reference compound]
block of coumarin-stimulated Cl− current ([2]; CFTRinh-172 at 20 μmol/L): completely blocked the activations
effect on osthole-stimulated chloride secretion [6]: completely abolished the osthole-stimulated chloride secretion
